Apaf-1 act: human Apaf-1 activation | activity change, negative = activation, % at 20 µM | Apaf-1 apoptosome caspase-3 activation, DEVD-Rh110 fluorescence; hits give low values | AID 489031 | O14727 | 330,000 compounds, 0.31% hits;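 active means activity change at or below -40% at 20 µM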
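System: Reconstituted apoptosome of Apaf-1, cytochrome c, caspase-9, procaspase-3 | Reagent: dATP, cytochrome c, and (Z-DEVD)2-Rh110 caspase-3 substrate | Times: 30 min compound preincubation and 50 min reaction, both room temperature | Detection: Caspase-3-released Rh110 fluorescence, 540 nm emission, 480 nm excitation | Measure: Caspase-3 activity via Apaf-1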
Rh110 act interf: Rh110 signal interference in Apaf-1 activator counter-screen; shares compounds with Apaf-1 act; Rh110 fluorescence interference, quenched caspase reaction, Ex480/Em540; fluorescence interference (activity change), % at 20 µM, hits read low; 980 tested, under 10 active;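 active means mean activity change at or below -40% when tested at 20 µM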
Apaf-1 act conf: confirmation of human Apaf-1 activators; activity change, negative = activation, % at 20 µM; 980 compounds, 5% hits; reconstituted apoptosome caspase-3 activity, DEVD-Rh110 fluorescence; hits give low values; shares compounds with Apaf-1 act;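 active means mean activity change at or below -40%, meaning activation of 40% or more, at 20 µM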
* hit, by the source's call. These entries were drawn from the full list.

SMILES	Apaf-1 act	others
COCCNC(=O)c1c(NC(=O)c2ccc(Br)o2)n(Cc2ccccc2)c2nc3ccccc3nc12	67
CNCCc1nc(N)n[nH]1	-74*	Rh110 act interf=4;Apaf-1 act conf=12
CCOc1ccc(Cl)cc1CNCCc1ccc(F)cc1	-44*	Rh110 act interf=-1;Apaf-1 act conf=11
CCCNC1=C(C)C(=O)C2=C(C1=O)C(COC(N)=O)[C@]1(OC)C3NC3CN21 (some centres undefined)	57
Nc1cncc(C(=O)O)c1	41
Nc1c(C(=O)NC2CCCC2)c2nc3ccccc3nc2n1CC1CCCO1 (centres undefined)	94
Clc1ccc(C(c2ccc(Cl)cc2)n2cc[n+](CC(OCc3ccc(Cl)cc3Cl)c3ccc(Cl)cc3Cl)c2)cc1 (centres undefined)	89
CCN(CCO)c1ccc(N=Cc2c(O)n(C)c(=S)[nH]c2=O)cc1	51
O=c1cc(C2CCNCC2)[nH][nH]1	58
CC[C@@H]1C(=O)OC[C@@H]1Cc1cncn1C	0
O=c1[nH]c2ccccc2n1C1CCN(CCCC(c2ccc(F)cc2)c2ccc(F)cc2)CC1	56
C=CCn1c(O)c(C(C)=Nc2ccc(C(=O)O)cc2)c(=O)[nH]c1=O	-77*	Rh110 act interf=-2;Apaf-1 act conf=12
NC(N)=N/N=C/c1ccc(N(c2ccccc2)c2ccccc2)cc1	61
c1ccc(-c2[nH]c[n+](CC3CO3)c2-c2ccccc2)cc1 (centres undefined)	51
CCOC(=O)C(O)(c1ccc(N(C)C(=O)c2ccc(Cl)c(Cl)c2)cc1)C(F)(F)F (centres undefined)	-190*	Rh110 act interf=-2;Apaf-1 act conf=23
CCCCCn1c(NC(=O)c2ccco2)c(C(=O)OCC)c2nc3ccccc3nc21	92
CNc1ccc2nc3ccccc3[n+](C)c2c1	89
Cc1ccc(C[n+]2c(-c3ccc(C)cc3)cc(-c3ccc(C)cc3)cc2-c2ccc(C)cc2)cc1	79
C[C@]12CC[C@H](OS(=O)(=O)O)CC1=CC[C@@H]1[C@@H]2CC[C@]2(C)C(=O)CC[C@@H]12	5
CCCCCCCSc1cc(OC)c(CCN(C)C)cc1OC	56
CCOC(=O)c1c(NS(=O)(=O)c2ccccc2)n(CCCOC)c2nc3ccccc3nc12	96
c1cncc(C2Nc3cccc4cccc(c34)N2)c1	42
Cc1c(C(=O)Nc2ccccc2)cc(-c2ccccc2)n1CCCN1CCOCC1	-201*	Rh110 act interf=-2;Apaf-1 act conf=10
CCCOC(=O)c1ccc(-[n+]2c(-c3ccccc3)cc(-c3ccccc3)cc2-c2ccccc2)cc1	47
CCN(CC)c1ccc(N=Cc2c(O)n(-c3cc(OC)ccc3OC)c(=O)[nH]c2=O)cc1	48
